Experimental data from ChEMBL document CHEMBL1687749, “Beijing genotype of Mycobacterium tuberculosis is significantly associated with high-level fluoroquinolone resistance in Vietnam” (2009).
In brackets after ≈: the same amount, converted by molar mass.

Legend:
Type in all cases: functional
[1] = tested on: Mycobacterium tuberculosis; experiment: Antimycobacterial activity against fluoroquinolone-resistant Mycobacterium tuberculosis Beijing genotype isolates without carrying multiple mutation and harboring gyrB A90V and T539P mutant genes
[2] = tested on: Mycobacterium tuberculosis; experiment: Antimycobacterial activity against fluoroquinolone-resistant Mycobacterium tuberculosis Beijing genotype isolates without carrying mutation
How it was run: (§1)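 Ofloxacin MIC was determined on the first 65 FQ-resistant clinical isolates, and 64 regrew on subculture. Resistance was defined by the WHO 1% proportion method on Lowenstein-Jensen medium with ofloxacin at 2 μg/ml. Mutations were assigned by gyrA/gyrB sequencing and Beijing genotype by spoligotyping. The value is the median MIC per mutation, excluding isolates with multiple mutations or sequencing heteropeaks.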

[3] = tested on: Mycobacterium tuberculosis; experiment: Antimycobacterial activity against mixture of fluoroquinolone-resistant and sensitive Mycobacterium tuberculosis Beijing genotype isolates carrying heteropeaks upon sequencing
How it was run: (§2)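 Ofloxacin MIC was determined on isolates from the first 65 FQ-resistant clinical isolates, screened by the WHO 1% proportion method on Lowenstein-Jensen medium with ofloxacin at 2 μg/ml. Beijing genotype was assigned by spoligotyping.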

[4] = tested on: Mycobacterium tuberculosis; experiment: Antimycobacterial activity against mixture of fluoroquinolone-resistant and sensitive Mycobacterium tuberculosis Beijing genotype isolates carrying heteropeaks upon sequencing at mutation site and harboring gyrA D94A mutant gene; how it was run: as §2
[5] = tested on: Mycobacterium tuberculosis; experiment: Antimycobacterial activity against mixture of fluoroquinolone-resistant and sensitive Mycobacterium tuberculosis Beijing genotype isolates carrying heteropeaks upon sequencing at mutation site and harboring gyrB D540D mutant gene; how it was run: as §2
[6] = tested on: Mycobacterium tuberculosis; experiment: Antimycobacterial activity against fluoroquinolone-resistant Mycobacterium tuberculosis Beijing genotype isolates without carrying multiple mutation and harboring gyrA A90V mutant gene; how it was run: as §1
[7] = tested on: Mycobacterium tuberculosis; experiment: Antimycobacterial activity against mixture of fluoroquinolone-resistant and sensitive Mycobacterium tuberculosis Beijing genotype isolates carrying heteropeaks upon sequencing at mutation site and harboring gyrA D94G mutant gene; how it was run: as §2
[8] = tested on: Mycobacterium tuberculosis; experiment: Antimycobacterial activity against fluoroquinolone-resistant Mycobacterium tuberculosis Beijing genotype isolates without carrying multiple mutation and harboring gyrA D94A mutant gene; how it was run: as §1
[9] = tested on: Mycobacterium tuberculosis; experiment: Antimycobacterial activity against mixture of fluoroquinolone-resistant and sensitive Mycobacterium tuberculosis Beijing genotype isolates carrying heteropeaks upon sequencing at mutation site and harboring gyrA D94G and D94A mutant genes; how it was run: as §2
[10] = tested on: Mycobacterium tuberculosis; experiment: Antimycobacterial activity against mixture of fluoroquinolone-resistant and sensitive Mycobacterium tuberculosis Beijing genotype isolates carrying heteropeaks upon sequencing at mutation site and harboring gyrB A90V and T539P mutant genes; how it was run: as §2
[11] = tested on: Mycobacterium tuberculosis; experiment: Antimycobacterial activity against fluoroquinolone-resistant Mycobacterium tuberculosis Beijing genotype isolates without carrying multiple mutation and harboring gyrB D500N mutant gene; how it was run: as §1
[12] = tested on: Mycobacterium tuberculosis; experiment: Antimycobacterial activity against mixture of fluoroquinolone-resistant and sensitive Mycobacterium tuberculosis Beijing genotype isolates carrying heteropeaks upon sequencing at mutation site and harboring gyrA A90V and D94G mutant genes; how it was run: as §2
[13] = tested on: Mycobacterium tuberculosis; experiment: Antimycobacterial activity against mixture of fluoroquinolone-resistant and sensitive Mycobacterium tuberculosis Beijing genotype isolates carrying heteropeaks upon sequencing at mutation site and harboring gyrA A90V and D94A mutant genes; how it was run: as §2
[14] = tested on: Mycobacterium tuberculosis; experiment: Antimycobacterial activity against fluoroquinolone-resistant Mycobacterium tuberculosis Beijing genotype isolates without carrying multiple mutation and harboring gyrA D94N mutant gene; how it was run: as §1
[15] = tested on: Mycobacterium tuberculosis; experiment: Antimycobacterial activity against mixture of fluoroquinolone-resistant and sensitive Mycobacterium tuberculosis Beijing genotype isolates carrying heteropeaks upon sequencing at mutation site and harboring gyrA D94N mutant gene; how it was run: as §2
[16] = tested on: Mycobacterium tuberculosis; experiment: Antimycobacterial activity against mixture of fluoroquinolone-resistant and sensitive Mycobacterium tuberculosis Beijing genotype isolates carrying heteropeaks upon sequencing at mutation site and harboring gyrA D94Y mutant gene; how it was run: as §2
[17] = tested on: Mycobacterium tuberculosis; experiment: Antimycobacterial activity against fluoroquinolone-resistant Mycobacterium tuberculosis Beijing genotype isolates without carrying multiple mutation and harboring gyrA D94G mutant gene; how it was run: as §1
[18] = tested on: Mycobacterium tuberculosis; experiment: Antimycobacterial activity against mixture of fluoroquinolone-resistant and sensitive Mycobacterium tuberculosis Beijing genotype isolates carrying heteropeaks upon sequencing at mutation site and harboring gyrB A90V and D500A mutant genes; how it was run: as §2
[19] = tested on: Mycobacterium tuberculosis; experiment: Antimycobacterial activity against mixture of fluoroquinolone-resistant and sensitive Mycobacterium tuberculosis Beijing genotype isolates carrying heteropeaks upon sequencing at mutation site and harboring gyrA G88A mutant gene; how it was run: as §2
[20] = tested on: Mycobacterium tuberculosis; experiment: Antimycobacterial activity against mixture of fluoroquinolone-resistant and sensitive Mycobacterium tuberculosis Beijing genotype isolates carrying heteropeaks upon sequencing at mutation site and harboring gyrA A90V mutant gene; how it was run: as §2
[21] = tested on: Mycobacterium tuberculosis; experiment: Antimycobacterial activity against mixture of fluoroquinolone-resistant and sensitive Mycobacterium tuberculosis Beijing genotype isolates carrying heteropeaks upon sequencing at mutation site and harboring gyrB D500N mutant gene; how it was run: as §2
[22] = tested on: Mycobacterium tuberculosis; experiment: Antimycobacterial activity against fluoroquinolone-resistant Mycobacterium tuberculosis Beijing genotype isolates without carrying multiple mutation and harboring gyrA D94Y mutant gene; how it was run: as §1
[23] = tested on: Mycobacterium tuberculosis; experiment: Antimycobacterial activity against fluoroquinolone-resistant Mycobacterium tuberculosis Beijing genotype isolates without carrying multiple mutation and harboring gyrB D540D mutant gene; how it was run: as §1

`CC1COc2c(N3CCN(C)CC3)c(F)cc3c(=O)c(C(=O)O)cn1c23` (stereo not drawn) [OFLOXACIN] was tested, and the MIC [1] was over 12 µg/mL, the MIC [2] was 4 µg/mL (≈ 11.1 µM) and the MIC [3] was 4 µg/mL (≈ 11.1 µM). The MIC [4] was 8 µg/mL (≈ 22.1 µM), the MIC [5] was 12 µg/mL (≈ 33.2 µM) and the MIC [6] was 8 µg/mL (≈ 22.1 µM). The MIC [7] was 12 µg/mL (≈ 33.2 µM), the MIC [8] was 8 µg/mL (≈ 22.1 µM) and the MIC [9] was 12 µg/mL (≈ 33.2 µM). For the same compound, the MIC [10] was over 12 µg/mL, the MIC [11] was over 4 µg/mL and the MIC [12] was 12 µg/mL (≈ 33.2 µM). The MIC [13] was 8 µg/mL (≈ 22.1 µM), the MIC [14] was 12 µg/mL (≈ 33.2 µM) and the MIC [15] was 12 µg/mL (≈ 33.2 µM). The MIC [16] was over 12 µg/mL, the MIC [17] was 12 µg/mL (≈ 33.2 µM) and the MIC [18] was 8 µg/mL (≈ 22.1 µM). It also gave an MIC [19] of 12 µg/mL (≈ 33.2 µM), an MIC [20] of 8 µg/mL (≈ 22.1 µM) and an MIC [21] of 4 µg/mL (≈ 11.1 µM). It also gave an MIC [22] of 12 µg/mL (≈ 33.2 µM) and an MIC [23] of 12 µg/mL (≈ 33.2 µM).
